Source: ChEMBL document CHEMBL4680121, “Development of (4-methoxyphenyl)-1H-tetrazol-5-amine regioisomers as a new class of selective antitubercular agents” (Eur J Med Chem, 2020)

Tests used:
Assay type in all cases: functional
[1] = test system: Mycobacterium tuberculosis; experiment: Antitubercular activity against INH-resistant Mycobacterium tuberculosis Spec.800 assessed as reduction in bacterial growth incubated for 14 days in presence of 1/2 x MIC ethambutol by MABA method; conditions: Mycobacterium tuberculosis, 800, 336 h; time 14 day
Outline: (§1)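 Checkerboard-type combination in Middlebrook 7H9 with 10% OADC. The test derivative at 1 to 1/32 of its MIC alone was mixed with the reference drug fixed at 1/2 its MIC. 4 ml samples were inoculated with McFarland 1 suspension and incubated 14 days at 37 °C. MIC is the lowest derivative concentration in combination that inhibited growth in liquid medium.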

[2] = test system: Mycobacterium tuberculosis; experiment: Antitubercular activity against INH-resistant Mycobacterium tuberculosis Spec.800 assessed as ethambutol MIC incubated for 14 days in presence of ethambutol by MABA method; conditions: Mycobacterium tuberculosis, 800, 336 h; time 14 day
Outline: (§2)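 In Middlebrook 7H9 with 10% OADC, the reference drug (INH, RMP, SM or EMB) at 1 to 1/32 of its MIC alone was mixed with the test derivative fixed at 1/2 its MIC. 4 ml samples were inoculated with McFarland 1 suspension and incubated 14 days at 37 °C. MIC is the lowest drug concentration in combination that inhibited growth.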

[3] = test system: Mycobacterium tuberculosis; experiment: Potency index, Ratio of rifampicin MIC to test compound MIC for antitubercular activity against PAS/INH/EMB/RMP-resistant Mycobacterium tuberculosis Spec.210 assessed as inhibition of microbial growth incubated for 1 week by MABA method; conditions: time 1 weeks
[4] = test system: Mycobacterium tuberculosis; experiment: Antitubercular activity against PAS/INH/EMB/RMP-resistant Mycobacterium tuberculosis Spec.210 assessed as reduction in bacterial growth incubated for 14 days in presence of 1/2 x MIC ethambutol by MABA method; conditions: Mycobacterium tuberculosis, 210, 336 h; time 14 day
Outline: (§3)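 Checkerboard-style combination in Middlebrook 7H9 broth with 10% OADC. The test derivative was varied from 1 to 1/32 of its MIC, and the reference drug was fixed at 1/2 its own MIC. Single-agent MICs were determined first by MABA. Samples of 4 ml received inoculum at 1 McFarland and were incubated 14 days at 37 °C. The endpoint was the lowest derivative concentration that inhibited growth.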

[5] = test system: Mycobacterium tuberculosis; experiment: Antitubercular activity against PAS/INH/EMB/RMP-resistant Mycobacterium tuberculosis Spec.210 assessed as reduction in bacterial growth incubated for 14 days in presence of 1/2 x MIC streptomycin by MABA method; conditions: Mycobacterium tuberculosis, 210, 336 h; time 14 day; outline: as §3
[6] = test system: Mycobacterium tuberculosis; experiment: Antitubercular activity against INH-resistant Mycobacterium tuberculosis Spec.800 assessed as reduction in bacterial growth incubated for 14 days in presence of 1/2 x MIC isoniazid by MABA method; conditions: Mycobacterium tuberculosis, 800, 336 h; time 14 day; outline: as §1
[7] = test system: Mycobacterium tuberculosis; experiment: Antitubercular activity against INH-resistant Mycobacterium tuberculosis Spec.800 harboring InhA promoter mutation assessed as fractional inhibitory concentration index in presence of 1/2 x MIC streptomycin incubated for 14 days by MABA method; conditions: time 14 day
Outline: (§4)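 Interaction analysis in Middlebrook 7H9 with 10% OADC. Combination MICs came from mixing the derivative (1 to 1/32 MIC) with the reference drug at 1/2 MIC, and the reverse, after 14 days at 37 °C with McFarland 1 inoculum. FICI was calculated from the combination MIC values and the MICs alone.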

[8] = test system: Mycobacterium tuberculosis; experiment: Antitubercular activity against INH-resistant Mycobacterium tuberculosis Spec.800 assessed as reduction in bacterial growth incubated for 14 days in presence of 1/2 x MIC streptomycin by MABA method; conditions: Mycobacterium tuberculosis, 800, 336 h; time 14 day; outline: as §1
[9] = test system: Mycobacterium tuberculosis; experiment: Antitubercular activity against INH-resistant Mycobacterium tuberculosis Spec.800 assessed as rifampicin MIC incubated for 14 days in presence of rifampicin by MABA method; conditions: Mycobacterium tuberculosis, 800, 336 h; time 14 day; outline: as §2
[10] = test system: Mycobacterium tuberculosis; experiment: Antitubercular activity against PAS/INH/EMB/RMP-resistant Mycobacterium tuberculosis Spec.210 assessed as fractional inhibitory concentration index in presence of 1/2 x MIC ethambutol incubated for 14 days by MABA method; conditions: time 14 day; outline: as §4
[11] = test system: Mycobacterium tuberculosis; experiment: Antitubercular activity against PAS/INH/EMB/RMP-resistant Mycobacterium tuberculosis Spec.210 assessed as streptomycin MIC incubated for 14 days in presence of streptomycin by MABA method; conditions: Mycobacterium tuberculosis, 210, 336 h; time 14 day
Outline: (§5)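 Combination assay in Middlebrook 7H9 broth with 10% OADC. The reference drug (INH, RMP, SM or EMB) was varied from 1 to 1/32 of its MIC, and the test derivative was fixed at 1/2 its own MIC. Single-agent MICs were determined first by MABA. Inoculum was 1 McFarland, with 14 days of incubation at 37 °C. The endpoint was the lowest reference-drug concentration that inhibited growth.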

[12] = test system: Mycobacterium tuberculosis; experiment: Antitubercular activity against INH-resistant Mycobacterium tuberculosis Spec.800 assessed as reduction in bacterial growth incubated for 14 days in presence of 1/2 x MIC rifampicin by MABA method; conditions: Mycobacterium tuberculosis, 800, 336 h; time 14 day; outline: as §1
[13] = test system: Mycobacterium tuberculosis; experiment: Antitubercular activity against PAS/INH/EMB/RMP-resistant Mycobacterium tuberculosis Spec.210 assessed as fractional inhibitory concentration index in presence of 1/2 x MIC streptomycin incubated for 14 days by MABA method; conditions: time 14 day; outline: as §4
[14] = test system: Mycobacterium tuberculosis; experiment: Antitubercular activity against INH-resistant Mycobacterium tuberculosis Spec.800 harboring InhA promoter mutation assessed as inhibition of microbial growth incubated for 1 week by MABA method; conditions: time 1 weeks
Outline: (§6)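 Microplate Alamar Blue assay in Middlebrook 7H9 broth with 10% OADC. Inoculum from fresh LJ culture was adjusted to McFarland 1 and diluted 1:20. DMSO stocks were two-fold serially diluted to final 0.125–512 µg/ml, with growth and sterile controls. Plates ran 1 week at 37 °C, then Alamar blue was added for 24 h. MIC is the lowest concentration preventing the blue-to-pink change.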

[15] = test system: Mycobacterium tuberculosis; experiment: Potency index, Ratio of ethambutol MIC to test compound MIC for antitubercular activity against PAS/INH/EMB/RMP-resistant Mycobacterium tuberculosis Spec.210 assessed as inhibition of microbial growth incubated for 1 week by MABA method; conditions: time 1 weeks
[16] = test system: Mycobacterium tuberculosis; experiment: Antitubercular activity against PAS/INH/EMB/RMP-resistant Mycobacterium tuberculosis Spec.210 assessed as ethambutol MIC incubated for 14 days in presence of ethambutol by MABA method; conditions: Mycobacterium tuberculosis, 210, 336 h; time 14 day; outline: as §2
[17] = test system: Mycobacterium tuberculosis; experiment: Antitubercular activity against PAS/INH/EMB/RMP-resistant Mycobacterium tuberculosis Spec.210 assessed as inhibition of microbial growth incubated for 1 week by MABA method; conditions: Mycobacterium tuberculosis, 210, 168 h; time 1 weeks; outline: as §6
[18] = test system: Mycobacterium tuberculosis; experiment: Antitubercular activity against INH-resistant Mycobacterium tuberculosis Spec.800 harboring InhA promoter mutation assessed as fractional inhibitory concentration index in presence of 1/2 x MIC rifampicin incubated for 14 days by MABA method; conditions: time 14 day; outline: as §4
[19] = test system: Mycobacterium tuberculosis; experiment: Potentiation of streptomycin-induced antimycobacterial activity against INH-resistant Mycobacterium tuberculosis Spec.800 harboring InhA promoter mutation assessed as fold decrease in streptomycin MIC at 1/2X MIC incubated for 14 days in presence of streptomycin by MABA method; conditions: time 14 day; outline: as §5
[20] = test system: Mycobacterium tuberculosis; experiment: Antitubercular activity against INH-resistant Mycobacterium tuberculosis Spec.800 harboring InhA promoter mutation assessed as fractional inhibitory concentration index in presence of 1/2 x MIC isoniazid incubated for 14 days by MABA method; conditions: time 14 day; outline: as §4
[21] = test system: Mycobacterium tuberculosis; experiment: Antitubercular activity against INH-resistant Mycobacterium tuberculosis Spec.800 harboring InhA promoter mutation assessed as fractional inhibitory concentration index in presence of 1/2 x MIC ethambutol incubated for 14 days by MABA method; conditions: time 14 day; outline: as §4
[22] = test system: Mycobacterium tuberculosis; experiment: Potency index, Ratio of streptomycin MIC to test compound MIC for antitubercular activity against PAS/INH/EMB/RMP-resistant Mycobacterium tuberculosis Spec.210 assessed as inhibition of microbial growth incubated for 1 week by MABA method; conditions: time 1 weeks

| SMILES | MIC [1] [mg/L] | MIC [2] [mg/L] | Ratio [3] | MIC [4] [mg/L] | MIC [5] [mg/L] | MIC [6] [mg/L] | fractional inhibitory concentration index (FICI) [7] | MIC [8] [mg/L] | MIC [9] [mg/L] | fractional inhibitory concentration index (FICI) [10] | MIC [11] [mg/L] | MIC [12] [mg/L] | fractional inhibitory concentration index (FICI) [13] | MIC [14] [mg/L] | Ratio [15] | MIC [16] [mg/L] | MIC [17] [mg/L] | fractional inhibitory concentration index (FICI) [18] | fold change (FC) [19] | fractional inhibitory concentration index (FICI) [20] | other results |
| --- | --- | --- | --- | --- | --- | --- | --- | --- | --- | --- | --- | --- | --- | --- | --- | --- | --- | --- | --- | --- | --- |
| COc1ccc(-n2nnnc2Nc2cccc(Br)c2)cc1 | 32 | 1 | 16 | 2 | 0.5 | 16 | 0.56 | 8 | 0.25 | 1.5 | 16 | 64 | 1.25 | 128 | 16 | 16 | 2 | 0.75 | <=4 | 0.625 | fractional inhibitory concentration index (FICI) [21]: 0.75; Ratio [22]: 8 |
| COc1ccc(-n2nnnc2Nc2ccc(Br)cc2)cc1 | 32 | 1 | 16 | 2 | 1 | 32 | 0.375 | 16 | 0.125 | 1.5 | 8 | 128 | 1 | 128 | 16 | 16 | 2 | 1.125 | 4 | 0.5 | fractional inhibitory concentration index (FICI) [21]: 0.75; Ratio [22]: 8 |
